Measured values: ChEMBL document CHEMBL4513216, “Probing the Open Global Health Chemical Diversity Library for Multistage-Active Starting Points for Next-Generation Antimalarials” (ACS Infect Dis, 2020)

Experiment: Toxicity liver stage against HepG2, at 10uM
Assay type: cell-based
Design: test concentration 10 uM, cell line HepG2-A16-CD81EGFP
Conditions: human, HepG2-A16-CD81EGFP cells; read-out: INHIBITION
How it was run: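 Uninfected HepG2-A16-CD81EGFP cells, 3 × 10^3 per well, 1536-well, plated on prespotted compound at 10 μM final, parasite-free screening media added to match infected plates; puromycin 10 μM positive, DMSO 0.5% negative; run in parallel with 48 h PbLuc assay at 37 °C, 5% CO2; viability by CellTiter-Glo luminescence, normalized to controls.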
Work on `CC(=O)N1CC=C(n2c(=O)[nH]c3ccccc32)CC1` yielded a cytotoxicity at 10 µM of 1.73%. Compound `CC(C)CN1C[C@@H]2C(=O)NC3(CCN(C(=O)c4cccnc4)CC3)[C@@H]2C1` has a cytotoxicity at 10 µM of 5.53%. For `O=C(c1cc(F)cc(F)c1)N1C[C@H]2CNC[C@H]2C1`, the cytotoxicity at 10 µM was 2.91%. `COc1ccc(C2=C(C)C(N3CCc4ccccc4C3)=NS2(=O)=O)cc1` showed a cytotoxicity at 10 µM of -6.34%. In the case of `CN(C)S(=O)(=O)N1CCC(Oc2cnccn2)CC1`, the cytotoxicity at 10 µM is reported as 1.65%. With `CSc1ncn(-c2nc(N(C)C)nc(N(C)C)n2)n1` the cytotoxicity at 10 µM was -3.54%. In the case of `Cc1nn(C)c(C)c1CN1CCNCC1`, the cytotoxicity at 10 µM is reported as 4.68%. Compound `Nc1nccc(C2CN(Cc3ccc(-c4ccccc4C(=O)O)o3)C2)n1` has a cytotoxicity at 10 µM of 5%. `O=C(O)c1cccc(CN2CCCC(c3ccn[nH]3)C2)c1` (configuration not stated) gave a cytotoxicity at 10 µM of 3.98%. Compound `O=C(CC1CCN(c2cccnn2)CC1)Nc1cccnc1` has a cytotoxicity at 10 µM of 3.72%. Compound `CN1CCN(C(=O)c2ccccc2)CC(Cc2cc(N(C)C)ncn2)C1` (configuration not stated) has a cytotoxicity at 10 µM of 2%. `Cc1nn(C)c(C)c1-c1cnc(CC2CCNCC2)cn1` showed a cytotoxicity at 10 µM of -13.7%. `Cn1cc(S(=O)(=O)N2CCCC(Cn3cncn3)C2)cn1` (configuration not stated) gave a cytotoxicity at 10 µM of 2%. For `CC(=O)N1CCC(C(=O)N(CC(F)F)c2cccc(Cl)c2)CC1`, the cytotoxicity at 10 µM was 5.71%. `CSCC(=O)NC(Cc1ccc(C)cc1)c1ccccn1` (configuration not stated) showed a cytotoxicity at 10 µM of 1.23%. `O=C(CC1=CCCCC1)NCc1ccnc(OC2CCOCC2)c1` showed a cytotoxicity at 10 µM of -0.103%. For `CCOC(=O)NCCC(=O)NCc1ccnc(Oc2ccc(F)cc2)c1`, the cytotoxicity at 10 µM was 6.74%. Work on `CNC(=O)CSC(C)c1ccc(Br)cc1` (configuration not stated) yielded a cytotoxicity at 10 µM of -5.71%. `COC(C)C(=O)Nc1cc(C(=O)N2CCSCC2)ccc1C` (configuration not stated) showed a cytotoxicity at 10 µM of 6.83%. Compound `COc1c(C2CCCN2C(=O)c2cc(C3CC3)on2)c(C)nn1C` (configuration not stated) has a cytotoxicity at 10 µM of -2.87%. With `CSC(C)(C)CNC(=O)NC(c1nnc2n1CCC2)C(C)C` (configuration not stated) the cytotoxicity at 10 µM was -19.9%. `CCNC(=O)CN(CC)C(=O)c1cc(-c2cccc(Cl)c2)no1` showed a cytotoxicity at 10 µM of -9.88%. In the case of `Cc1ccc(N2CCCC(NC(=O)C(C)(C)C#N)C2=O)cc1` (configuration not stated), the cytotoxicity at 10 µM is reported as -2.42%. `CCc1ncc2c(n1)CN(C(C)C(=O)N1CCOCC1)CC2` (configuration not stated) gave a cytotoxicity at 10 µM of -8.52%. `Cc1ccc(S(=O)(=O)N(CCO)C2CC2)cc1N(C)C` gave a cytotoxicity at 10 µM of -8.91%. Compound `CC(=O)N1CCN(C(=O)CCc2cc(Br)cs2)CC1` has a cytotoxicity at 10 µM of -9.74%. `Cn1ccc(C(=O)NCc2ccccc2Cn2ccnc2)cc1=O` gave a cytotoxicity at 10 µM of 9.42%. Work on `CNC(=O)CN1CCC(NC(=O)CC(C)CCc2ccccc2)CC1` (configuration not stated) yielded a cytotoxicity at 10 µM of 8.47%. With `CCCC(C)NC(=O)CCN1C(=O)CCc2cc(F)ccc21` (configuration not stated) the cytotoxicity at 10 µM was 8.17%. With `COC(=O)N1CCCN(C(=O)NC2CCc3ccccc3C2)CC1` (configuration not stated) the cytotoxicity at 10 µM was -1.14%. Compound `Cc1nc(C2CCCN2C(=O)COCCOc2ccccc2)no1` (configuration not stated) has a cytotoxicity at 10 µM of -5.82%. `O=C(COc1cccc(Br)c1)N1CCN(c2nccs2)CC1` gave a cytotoxicity at 10 µM of -1.53%. In the case of `COCc1cncc2c1CCN(C(=O)c1cscn1)C2`, the cytotoxicity at 10 µM is reported as -104%. With `CC(C)CN1C[C@@H]2CN(c3cnccn3)C[C@@H]2C1=O` the cytotoxicity at 10 µM was -91.6%. Compound `CS(=O)(=O)NC[C@]12COC[C@H]1CN(C(=O)N1CCCC1)C2` has a cytotoxicity at 10 µM of -109%. Compound `c1cnc(N2CCO[C@H]3[C@H](OCc4cccnc4)CC[C@@H]32)nc1` has a cytotoxicity at 10 µM of -5.05%. `CCc1noc(CN(CCc2ccccc2)C2CCN(C)CC2)n1` showed a cytotoxicity at 10 µM of 0.15%. `O=C(CN1CCOC(c2ccc(Cl)c(Cl)c2)C1)NCc1ccco1` (configuration not stated) showed a cytotoxicity at 10 µM of -7.31%. For `Cc1nnc(SCCCNC(=O)Nc2ccc3c(c2)OCO3)s1`, the cytotoxicity at 10 µM was 7.28%. For `Cn1cc(CN(C(=O)c2ccc(O)c(Cl)c2)C2CC2)cn1`, the cytotoxicity at 10 µM was 5.17%. In the case of `OCC1(O)CCCN(Cc2nnc(-c3ccccc3)o2)CC1` (configuration not stated), the cytotoxicity at 10 µM is reported as -3.69%. `O=C(O)c1ccnc(-c2ccnc(COc3ccc(Cl)cc3)n2)c1` gave a cytotoxicity at 10 µM of -6.67%. Work on `O=C(NCCCOC1CCCCC1)C1NCCc2[nH]cnc21` (configuration not stated) yielded a cytotoxicity at 10 µM of 4.68%. `CN1CCCC2(CCN(C(=O)Cn3ncc4ccccc4c3=O)C2)C1=O` (configuration not stated) gave a cytotoxicity at 10 µM of 1.57%. `CC(Nc1nccc(CCC(F)(F)F)n1)c1nc(-c2ccccn2)no1` (configuration not stated) showed a cytotoxicity at 10 µM of -6.43%. In the case of `Cc1cc(C(=O)N[C@H]2Cc3ccccc3[C@@H]2N)c(=O)[nH]c1C`, the cytotoxicity at 10 µM is reported as 11.2%. Work on `Cc1nn(C)c(C)c1CN(C)C(C(=O)O)c1ccc(F)cc1F` (configuration not stated) yielded a cytotoxicity at 10 µM of 8.42%. In the case of `COCCn1ccnc1C1CCCN(c2cnccn2)C1` (configuration not stated), the cytotoxicity at 10 µM is reported as 3.23%. Work on `O=C(NCCCn1cccn1)C1CCC(=O)N(CC2CCCCC2)C1` (configuration not stated) yielded a cytotoxicity at 10 µM of -0.312%. Work on `O=C1CC2(CCN(Cc3ccc(-c4ccccc4)s3)C2)C(=O)N1` (configuration not stated) yielded a cytotoxicity at 10 µM of -0.745%. In the case of `Clc1ccc(N2CCC(C3CCN(Cc4cccnc4)CC3)C2)nc1` (configuration not stated), the cytotoxicity at 10 µM is reported as 13.5%. `CC(C)c1cc(N2CCCC3(CCN(C)C3)C2)ncn1` (configuration not stated) gave a cytotoxicity at 10 µM of -7.36%. `CCc1nnc(CN2CCCCC2Cn2cncn2)o1` (configuration not stated) gave a cytotoxicity at 10 µM of -1.1%. Work on `CCOc1cc(C)nc(N2CCN(C(=O)CN(C)C3CC3)CC2)n1` yielded a cytotoxicity at 10 µM of 5.05%. With `CC(Cc1ccco1)NC(=O)Nc1ccc(N2CCCC2)nc1` (configuration not stated) the cytotoxicity at 10 µM was -3.31%. `CC(Cn1cccn1)NC(=O)NCCc1ccsc1` (configuration not stated) gave a cytotoxicity at 10 µM of -14.8%. In the case of `COc1ccsc1C(=O)N1CCCC(n2cncn2)C1` (configuration not stated), the cytotoxicity at 10 µM is reported as 4.6%. Work on `Cc1nc(CN2CCCC(c3cc(C(F)(F)F)[nH]n3)C2)cs1` (configuration not stated) yielded a cytotoxicity at 10 µM of -4.95%. For `Cc1ccc(OCCN(C)C(=O)NC(C)c2nncn2C)cc1` (configuration not stated), the cytotoxicity at 10 µM was -9.77%. `Cc1cnn(CC2CN(CCc3ccccn3)CCO2)c1` (configuration not stated) showed a cytotoxicity at 10 µM of -4.98%. For `Cc1ccc(-c2nc(CN3CCCCC3Cn3cncn3)no2)cc1` (configuration not stated), the cytotoxicity at 10 µM was -0.403%. Compound `COc1cccc(C(=O)N2CCC(Nc3ccc(C)nn3)CC2)c1` has a cytotoxicity at 10 µM of -2.24%. For `Cn1ncc2c(NCC3CCCN3c3cccnn3)ncnc21` (configuration not stated), the cytotoxicity at 10 µM was -11.9%. With `CC(C)c1nc(CN2CCN(CC(O)c3ccccc3)CC2)no1` (configuration not stated) the cytotoxicity at 10 µM was -3.6%. Compound `COc1c(CNC2CCc3cc(C)ccc32)c(C)nn1C` (configuration not stated) has a cytotoxicity at 10 µM of -0.0225%. `O=C(c1ccc2c(c1)COC2)N1CCCN(Cc2cscn2)CC1` showed a cytotoxicity at 10 µM of 0.0102%. `Cn1ccnc1CN1CCN(CC(O)c2cc(F)ccc2F)CC1` (configuration not stated) showed a cytotoxicity at 10 µM of -13.8%. Work on `O=C(CCc1ccccn1)N1CCCN(C(=O)CC2CCCC2)CC1` yielded a cytotoxicity at 10 µM of -0.546%. Compound `CCOc1ccc(CC(CNC(=O)c2ccc(C)s2)C(N)=O)cc1` (configuration not stated) has a cytotoxicity at 10 µM of -3.85%. Work on `Cc1cnc(CN2CCOC(CN(C)c3cccnn3)C2)cn1` (configuration not stated) yielded a cytotoxicity at 10 µM of 3.64%. Work on `Cc1cc(C(=O)N2CCC(Nc3cccnn3)CC2)no1` yielded a cytotoxicity at 10 µM of -0.0225%. In the case of `Cc1nn(C)c(C)c1C1CCCN1Cc1nc(C2CC2)no1` (configuration not stated), the cytotoxicity at 10 µM is reported as -6.68%. Compound `CC(C)N(C)Cc1cnc2n1CCN(Cc1ccsc1)C2` has a cytotoxicity at 10 µM of 1.96%. For `O=C1[C@@H]2CN(Cc3ccccn3)C[C@H]2CCN1c1cncnc1`, the cytotoxicity at 10 µM was -115%. Work on `CC(C)Nc1nc2c(cc1C(=O)O)CCN(Cc1ccsc1)CC2` yielded a cytotoxicity at 10 µM of 0.676%. `c1ccc(CN2CCc3nnc(COc4ccccn4)n3CC2)nc1` showed a cytotoxicity at 10 µM of -2.1%. In the case of `COc1ccc(CN2CCC3(CC(=O)N(c4cccc(F)c4)C3)C2)cc1` (configuration not stated), the cytotoxicity at 10 µM is reported as -137%. `O=C(NCC1CCOCC1)[C@@H]1C[C@@H]2[C@@H](CCN2Cc2nccs2)O1` showed a cytotoxicity at 10 µM of 0.11%. For `COCC1CN(Cc2ccc(C)s2)Cc2nnn(C)c21` (configuration not stated), the cytotoxicity at 10 µM was 5.17%. Compound `O=C(NCc1cccc(Cl)c1)C1=NOC2(CCNC2)C1` (configuration not stated) has a cytotoxicity at 10 µM of -0.0606%. In the case of `CCn1cc(CN2C[C@@H]3CC[C@H]2CN(C(=O)c2ccncc2)C3)cn1`, the cytotoxicity at 10 µM is reported as 10.2%. Work on `Cc1[nH]ccc1C(=O)N1C[C@@H]2CC[C@H]1CN(S(=O)(=O)N(C)C)C2` yielded a cytotoxicity at 10 µM of 11.8%.
